KCNK3 block: human KCNK3 channel inhibition, primary screen; O14649; CHO-KCNK3 thallium flux, FluxOR fluorescence; stronger effect = lower value; B-score at 10 µM; 0.84% of 340,000 active; AID 602410;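 active = B-score under library mean minus 4 SD, starting fluorescence ratio at most library mean plus 5 SD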;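 note: more negative B-score means stronger inhibition of thallium flux through KCNK3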
KCNQ1 pot: potentiators or activators of human KCNQ1 potassium channel; P51787; CHO-K1 KCNQ1, thallium flux FluxOR fluorescence; stronger effect = higher value; B-score at 10 µM; 0.35% of 310,000 active;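 active = fluorescence ratio B-score, a plate-corrected score, at least three library SD, with initial intensity B-score within 5 SD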
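Assay system: CHO-K1 cells stably expressing KCNQ1. Medium: assay buffer for compound exposure, DMSO matched across wells. Timing: 37 °C overnight plating, 90-min dark dye load, 20-min compound pretreatment. Signal: kinetic FluxOR fluorescence, 10 s baseline plus 110 s post-stimulus.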
PHOSPHO1 inh: blocks human PHOSPHO1 phosphatase activity; 1.1% of 290,000 active; AID 1565; inhibition, % at 13.3 µM; recombinant PHOSPHO1, absorbance phosphatase assay; in the data active = inhibition above about 60%
Target sequence (Q8TCT1 whole entry, looked up): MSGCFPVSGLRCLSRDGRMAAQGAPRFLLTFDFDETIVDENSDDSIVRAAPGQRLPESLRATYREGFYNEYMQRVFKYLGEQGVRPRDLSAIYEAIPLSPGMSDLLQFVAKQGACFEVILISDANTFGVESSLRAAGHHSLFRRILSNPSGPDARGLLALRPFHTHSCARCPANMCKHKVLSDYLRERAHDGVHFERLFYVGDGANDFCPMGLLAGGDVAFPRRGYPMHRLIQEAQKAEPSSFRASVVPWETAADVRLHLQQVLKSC
KCNQ1 block: human KCNQ1 channel inhibition; P51787; 1.3% of 310,000 active; B-score at 10 µM; AID 2642; CHO-K1 KCNQ1, FluxOR thallium flux fluorescence; stronger effect = higher value;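 active = compounds whose thallium flux B-score, printed positive for inhibition, exceeds three library SD while starting fluorescence stays within three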;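 note: channel opened by potassium depolarization with thallium stimulus after 20 min compound exposure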
hERG protect: compounds protecting human hERG from proarrhythmic drug block; CHO-hERG, FluxOR thallium flux, dofetilide IC70 present; activation (rescue from dofetilide block), less the hit threshold, % at 10 µM; AID 1511; 0.51% of 310,000 active; Q12809;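 active = activation above the mean of controls blocked by dofetilide plus 5 SD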;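 note: thallium influx through hERG after potassium depolarization seen as dye fluorescence rise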
KCNK9 inh: blocks the human KCNK9 two-pore domain potassium channel. 1.2% of 310,000 active. Q9NPC2. HEK293 KCNK9, FluxOR thallium flux fluorescence; stronger effect = lower value. B-score at 10 µM;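 active = ratio B-score over 3 SD below the library mean, with starting fluorescence within 5 SD of its mean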;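 note: negative B-score means less thallium flux so channel inhibition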
Target sequence (Q9NPC2 whole entry, looked up, the tested form may be a part): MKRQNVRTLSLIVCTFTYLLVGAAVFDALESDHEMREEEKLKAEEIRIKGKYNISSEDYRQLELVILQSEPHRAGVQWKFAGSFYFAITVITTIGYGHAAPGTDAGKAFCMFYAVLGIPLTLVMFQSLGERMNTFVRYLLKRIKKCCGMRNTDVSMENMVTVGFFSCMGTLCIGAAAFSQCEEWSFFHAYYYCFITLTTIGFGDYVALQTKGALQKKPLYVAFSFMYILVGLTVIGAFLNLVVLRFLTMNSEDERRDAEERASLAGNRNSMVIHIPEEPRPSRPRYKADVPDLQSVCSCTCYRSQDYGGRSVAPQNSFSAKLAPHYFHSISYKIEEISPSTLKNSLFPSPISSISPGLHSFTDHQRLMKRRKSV
KCNK9 inh conf: confirmation of human KCNK9 potassium channel inhibitors | shares compounds with KCNK9 inh | HEK293 KCNK9 cells, FluxOR thallium flux fluorescence | inhibition, % at 10 µM | 43% of 4,900 active | AID 492992;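 active = thallium signal inhibited by more than 5 SD of the compound-free buffer control wells, on both duplicate plates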;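 note: 0% = assay buffer control wells without compound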
Kir21 sel: selectivity of KCNK9 modulators against mouse Kir2.1. inhibition, % at 10 µM. Kir2.1 cells, FluxOR thallium flux fluorescence. 4% of 4,900 active. shares compounds with KCNK9 inh;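 active = thallium signal drop more than 5 SD beyond the mean of the no-compound control wells, seen in both duplicate plates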;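 note: signal is fluorescence rise after thallium addition divided by baseline fluorescence; plate controls were assay buffer only for no effect and full block by chlorpromazine control for full effect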
KCNK9 uninduced: second check of KCNK9 modulator effects in non-induced HEK293 cells | shares compounds with KCNK9 inh | FluxOR thallium flux | inhibition, % at 10 µM | 40% of 4,900 active | AID 492997;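 active = thallium signal drop beyond 5 SD of the untreated control mean, on both duplicate plates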;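 note: plate controls were buffer only IC0 wells for no effect and SID17386958 at its maximal inhibitory level for full effect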
KCNK3 inh conf: human KCNK3 channel inhibition, confirmation assay; 99% of 2,400 active; AID 651638; shares compounds with KCNK3 block; CHO-KCNK3 thallium flux, FluxOR fluorescence; 0% buffer, 100% carvedilol maximal block; ratio percent of control, % at 10 µM;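 active = ratio percent of control, averaged over triplicates, above buffer control mean plus 5 SD, cut at about 64% in these data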;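 note: ratio is the fluorescence rise from min to max over baseline after thallium stimulus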
KCNK3 noninduced: activity in cells without induced KCNK3 expression; AID 651747; non-induced KCNK3 parental cells, FluxOR thallium flux; stronger effect = lower value; 40% of 2,400 active; shares compounds with KCNK3 block; thallium flux ratio (lower = more inhibition) at 10 µM;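 active = thallium flux ratio, averaged over three wells, more than 5 SD below the buffer control mean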;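 note: host cells are CHO cells without KCNK3 induction; ratio is peak minus trough fluorescence over baseline then normalized to buffer controls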
An asterisk follows results filed as active; i = inactive; · = not tested or not shown; ! = a repeat was not active. In the library only some 4% were active in any assay of this set; here they are far more common.

SMILES	KCNK3 block	KCNQ1 pot	PHOSPHO1 inh	KCNQ1 block	hERG protect	KCNK9 inh	KCNK9 inh conf	Kir21 sel	KCNK9 uninduced	KCNK3 inh conf	KCNK3 noninduced
CN(C(=O)COC(=O)c1cc(=O)[nH]c2ccccc12)c1c(N)n(Cc2ccccc2)c(=O)[nH]c1=O	i	i	·	i	-13	i	·	·	·	·	·
COc1cc(OC)c2c(O)c3c(c(-c4c5c(c(O)c6c(OC)cc(OC)cc46)CO[C@@H](C)[C@H]5O)c2c1)[C@H](O)[C@H](C)OC3	i	i	16	i	-6	i	i	i	i	·	·
Cc1ccc(-n2c(C)nc3c(cnn3-c3ccc(C)c(C)c3)c2=O)cc1C	i	i	-2	i	-11	i	i	i	i	·	·
Cc1ccc(/C(C#N)=C\c2ccc(N3CCOCC3)o2)cc1	-15*	i	62*	9*	-16	-12*	57%*	i	84%*	168*	0.044*
CC(NC(=O)c1ccc(Br)o1)c1ccccc1 (configuration not stated)	i	i	45	i	-15	i	·	·	·	·	·
Cc1ccc2oc(-c3cccc(NC(=S)NC(=O)/C=C/c4ccco4)c3)nc2c1	i	i	6	i	-11	i	i	i	i	·	·
CSc1nc(C(=O)N2CCCC(Nc3ccc(C)c(C)c3)C2)cs1 (configuration not stated)	i	i	-5	i	-7	i	i	i	i	·	·
CC(=O)C1=C(Nc2ccccc2)CC(C)(O)C(C(C)=O)C1c1ccccc1 (configuration not stated)	-12*	i	23	i	-3	i	·	·	·	52*	i
N#Cc1cc2c(nc1SCc1ccc(Cl)nc1)CCCCC2	-11*	i	15	i	-14	-7*	·	·	·	116*	0.16*
COc1ccc(-c2nc(-c3ccc(O)cc3O)cs2)cc1OC	-12*	i	28	i	-31	-13*	50%*	i	i	124*	i
COc1ccccc1NS(=O)(=O)c1cccc(C(=O)N(C)Cc2cccs2)c1	i	i	27	i	-6	i	·	·	·	·	·
CN(C)c1ccc(C(CNC(=O)c2ccccc2)c2c[nH]c3ccccc23)cc1 (configuration not stated)	-9.2*	i	-11	i	-14	-13*	54%*	i	27%*	101*	0.14*
O=C(N/N=C/c1c(O)ccc2ccccc12)c1cccc(C(F)(F)F)c1	-11*	i	5	i	-9	-9.3*	61%*	46%*	61%*	159*	0.091*
CCCCN(Cc1ccco1)S(=O)(=O)c1c[nH]c(C(=O)OC)c1	i	i	27	i	-7	i	·	·	·	·	·
Cc1cccn2c(=O)c3cc(C(=O)NCC4CCCO4)c(=N)n(C4CCCCC4)c3nc12 (configuration not stated)	i	i	24	i	-16	i	·	·	·	·	·
CN(CCCC1CCCC1)C(=O)c1cc(COc2ccc(F)c(F)c2)on1	-9.2*	i	34	i	-8	-8.8*	i	i	38%*	122*	i
COc1cccc(-c2ccc(SCC(=O)c3ccccc3)nn2)c1	i	i	16	i	-19	i	i	i	i	·	·
O=C1C(Cl)=C(N2CCN(Cc3ccccc3)CC2)C(=O)N1Cc1ccccc1	i	i	16	i	-3	i	i	i	i	·	·
CCCn1cc(CN2CCCC(C(=O)c3cccc(OC(C)C)c3)C2)c(C)n1 (configuration not stated)	i	i	-2	i	-8	i	i	i	i	·	·
COc1ccc(CN(C(=O)c2ccc(-c3ccccc3)[nH]2)C(C(=O)NC(C)(C)C)c2ccncc2)cc1 (configuration not stated)	i	i	-10	i	-3	i	·	·	·	·	·
Clc1ccc(CSc2nnc(-c3sccc3-n3cccc3)o2)cc1	-9.2*	i	50	6*	-18	-14*	50%*	i	i	101*	i
CCOC(=O)CSc1nc(Cc2ccccc2)nc2ccccc12	i	i	33	i	-12	-13*	36%*	i	i	96*	i
Cc1cccc(Oc2cc(NC(=O)c3ccccc3)cc([N+](=O)[O-])c2)c1	-12*	i	28	6*	-19	-12*	64%*	i	39%*	133*	0.15*
CC(C)C(NC(=O)CN1C(=O)c2cccc3cccc1c23)C(C)C	i	i	25	i	-3	i	·	·	·	·	·
COc1nnc(-c2ccc(N3CCOCC3)c(NC(=O)C3CCCCC3)c2)c2ccccc12	i	i	2	i	-13	i	·	·	·	·	·
COc1ccccc1CNS(=O)(=O)c1cc(-c2cc(C)no2)ccc1C(C)C	-9.5*	i	7	6*	-16	-11*	60%*	i	38%*	119*	0.14*
Cc1cccc(-c2ocnc2C(=O)Nc2ccccc2NC(=O)c2ccccn2)c1	-9.7*	i	6	i	-9	-11*	36%*	i	29%*	109*	0.16*
COc1ccc(C)cc1NC(=O)c1nn(-c2ccccc2)cc1OC	i	i	35	i	-15	-18*	61%*	i	31%*	130*	0.14*
S=C(Nc1ccccc1)N1CCOCCOCCN(C(=S)Nc2ccccc2)CCOCCOCC1	-9.1*	i	21	i	-5	-11*	28%*	i	i	96*	0.13*
CCN(CC)c1nc(C)nc2c1cnn2CCc1ccccc1	i	i	3	i	-12	i	i	i	i	·	·

Screening results from PubChem BioAssay.
